Consider 15 compounds from ChEMBL document CHEMBL4673378, “Investigating the effects of the core nitrogen atom configuration on the thermodynamic solubility of 6,5-bicyclic heterocycles” (Bioorg Med Chem Lett, 2021).

Common to all, as to assay type: physicochemical
A short description of data set [1]: Thermodynamic solubility of compound in FaSSIF at pH 6.5 using amorphous form of sample. The settings on record: read-out: Therm_solubility. A digest of the protocol: (§1)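 Thermodynamic solubility in Fasted State Simulated Intestinal Fluid, buffered at pH 6.5 and containing 0.75 mM lecithin, reported in μg/mL. Runs were at least duplicate unless otherwise footnoted. Solid form was amorphous or crystalline, as the line states.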

A short description of data set [2]: Melting point of the compound using amorphous form of sample.
The nature of data set [3]: Lipophilicity, log D of the compound at pH 7.4 by chromatographic reverse phase method. The settings on record: reverse phase chromatography.
Data set [4] is described as follows: Ionization constant, pKa of the compound.
A short description of data set [5]: Thermodynamic solubility of compound in SLF at pH 6.9 using amorphous form of sample. The settings on record: read-out: Therm_solubility. In short, it runs like this: (§2)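 Thermodynamic solubility was measured from solid in Simulated Lung Fluid, buffered at pH 6.9 and containing 0.75 mM lecithin plus bovine serum albumin, reported in μg/mL. Runs were at least duplicate unless otherwise footnoted. Amorphous or crystalline material was used, as the line states.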

Data set [6] can be described thus: Kinetic solubility of the compound at pH 7.4 using crystalline form of sample. The settings on record: read-out: Kinetic_solubility. A digest of the protocol: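 Solubility at pH 7.4 measured from a 10 mM DMSO stock (stock concentration) of crystalline material, reported in μg/mL. Runs were at least duplicate unless otherwise footnoted.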
A short description of data set [7]: Thermodynamic solubility of compound in FaSSIF at pH 6.5 using crystalline form of sample. The settings on record: read-out: Therm_solubility. In short, it runs like this: as §1
Data set [8] in a line: Melting point of the compound using crystalline form of sample.
The nature of data set [9]: Thermodynamic solubility of compound in SLF at pH 6.9 using crystalline form of sample. The settings on record: read-out: Therm_solubility. A digest of the protocol:
as §2

Structures are written as SMILES. Values after ≈ are worked out from the molar mass of the structure shown. Bounds are passed on as bounds.

In general, chromatographic logD refers to lipophilicity estimated from chromatographic retention. For orientation: pKa means the pH at which an ionisable group is half protonated. Higher therefore signals a group that holds its proton tightly. On to `COc1ccc(-c2c(C)nc3c(NCc4ccc(C(N)=O)cc4)nc(C)cn23)cc1OC`, for which the results for the solubility thermodynamic in data set [1] and in data set [5] were 32 µg/mL (≈ 74.2 µM) and 9 µg/mL (≈ 20.9 µM), respectively. Further, the Tm in [2] is 191 °C. Also, the chromatographic logD in data set [3] stood at 3.9. This compound returned a pKa in data set [4] of 5. Moreover, the solubility kinetic in data set [6] was found to be 53 µg/mL (≈ 123 µM).

As to `COc1ccc(-c2c(C)nc3c(NCc4cccnc4)nc(C)cn23)cc1OC`, the solubility thermodynamic in [1] was determined as 335 µg/mL (≈ 860 µM); in [5], 58 µg/mL (≈ 149 µM). In addition, the Tm in [2] amounted to 128 °C. The compound further came in with a chromatographic logD in data set [3] of 4.5. The compound further displayed a pKa in data set [4] of 5.3. For the same compound, the solubility kinetic in data set [6] amounted to 67 µg/mL (≈ 172 µM).

For the compound `COc1ccc(-c2c(C)nn3c(NCc4ccc(N(C)C)cc4)nc(C)nc23)cc1OC`, the solubility thermodynamic in data set [7] turned out to be 32 µg/mL (≈ 74 µM); in data set [9] it was 10 µg/mL (≈ 23.1 µM). This compound came in with a chromatographic logD in data set [3] of 3.9. The compound also came in with a pKa in data set [4] of 2.9. Besides, the Tm in [8] worked out at 167 °C. Further, the solubility kinetic in data set [6] stood at 19 µg/mL (≈ 43.9 µM).

Consider `COc1ccc(-c2c(C)nn3c(NCc4ccc(C(N)=O)cc4)nc(C)cc23)cc1OC`, for which the solubility thermodynamic was 5 µg/mL (≈ 11.6 µM) in [7] and less than 6 µg/mL in data set [9]. In data set [3], this compound displayed a chromatographic logD of 4.8. For the same compound, in data set [4], the pKa worked out at 3.8. Moreover, in data set [8], the Tm was determined as 194 °C. Moreover, the solubility kinetic in data set [6] is 19 µg/mL (≈ 44 µM).

For the compound `COc1ccc(-c2c(C)nn3c(NCc4ccc(N(C)C)cc4)cc(C)nc23)cc1OC`, the results for the solubility thermodynamic in data set [7] and in [9] were 15 µg/mL (≈ 34.8 µM) and 1 µg/mL (≈ 2.32 µM), respectively. The chromatographic logD in data set [3] worked out at 3.7. For the same compound, the pKa in data set [4] worked out at 5.4. For the same compound, the Tm in data set [8] stood at 238 °C. Moreover, the solubility kinetic in data set [6] worked out at 79 µg/mL (≈ 183 µM).

On to `COc1ccc(-c2c(C)nn3c(NCc4cccnc4)cc(C)nc23)cc1OC`, for which the solubility thermodynamic in data set [7] turned out to be 141 µg/mL (≈ 362 µM); in data set [9], 39 µg/mL (≈ 100 µM). The chromatographic logD in data set [3] came to 4.3. The compound further gave a pKa in data set [4] of 5.4. Moreover, the Tm in data set [8] amounted to 149 °C. The solubility kinetic in [6] is more than 107 µg/mL.

In the case of `COc1ccc(-c2c(C)nn3c(NCc4cccnc4)nc(C)cc23)cc1OC`, the solubility thermodynamic amounted to 31 µg/mL (≈ 79.6 µM) in data set [7] and 6 µg/mL (≈ 15.4 µM) in data set [9]. Further, the chromatographic logD in [3] came to 5.5. The compound also registered a pKa in data set [4] of 2.8. Besides, the Tm in data set [8] came to 101 °C. In [6], the solubility kinetic came out at 35 µg/mL (≈ 89.9 µM).

On to `COc1ccc(-c2c(C)nc3c(NCc4cccnc4)cc(C)cn23)cc1OC`, for which the solubility thermodynamic was found to be 109 µg/mL (≈ 281 µM) in [7] and 33 µg/mL (≈ 84.9 µM) in data set [9]. The compound also came in with a chromatographic logD in data set [3] of 4.9. This compound also gave a pKa in data set [4] of 6.5. In data set [8], the Tm stood at 85 °C. In data set [6], the solubility kinetic was 86 µg/mL (≈ 221 µM).

Regarding `COc1ccc(-c2c(C)nc3c(NCc4ccc(C(N)=O)cc4)cc(C)cn23)cc1OC`, the solubility thermodynamic in data set [7] was 6 µg/mL (≈ 13.9 µM); in [9], 2 µg/mL (≈ 4.65 µM). Further, the chromatographic logD in [3] came to 4.3. The compound further had a pKa in [4] of 6.6. Moreover, the Tm in [8] worked out at 203 °C. Also, the solubility kinetic in data set [6] worked out at 29 µg/mL (≈ 67.4 µM).

Consider `COc1ccc(-c2c(C)nn3c(NCC4CCOCC4)nc(C)cc23)cc1OC`, for which the solubility thermodynamic turned out to be 13 µg/mL (≈ 32.8 µM) in data set [7] and 3 µg/mL (≈ 7.57 µM) in data set [9]. The same compound displayed a chromatographic logD in [3] of 6.4. Moreover, in [4], the pKa was 4.4. Further, in data set [8], the Tm stood at 104 °C. In [6], the solubility kinetic came to 44 µg/mL (≈ 111 µM).

Take `COc1ccc(-c2c(C)nc3c(NCC4CCOCC4)nc(C)cn23)cc1OC`: the solubility thermodynamic in [1] turned out to be 7 µg/mL (≈ 17.7 µM); in data set [5], 10 µg/mL (≈ 25.2 µM). Also, the Tm in [2] was 93 °C. Also, the chromatographic logD in data set [3] amounted to 5.2. In data set [4], this compound showed a pKa of 5.6. Further, the solubility kinetic in data set [6] is 99 µg/mL (≈ 250 µM).

In the case of `COc1ccc(-c2c(C)nn3c(NCC4CCOCC4)cc(C)nc23)cc1OC`, the results for the solubility thermodynamic in data set [7] and in data set [9] were 25 µg/mL (≈ 63.1 µM) and 18 µg/mL (≈ 45.4 µM), respectively. Also, the chromatographic logD in data set [3] was found to be 5.2. In data set [4], this compound yielded a pKa of 5.7. The Tm in data set [8] turned out to be 157 °C. Moreover, the solubility kinetic in data set [6] was more than 180 µg/mL.

`COc1ccc(-c2c(C)nn3c(NCc4cccnc4)nc(C)nc23)cc1OC`: the solubility thermodynamic in [7] and in data set [9] was 36 µg/mL (≈ 92.2 µM) throughout. Further, the chromatographic logD in data set [3] is 4.5. In data set [4], this compound had a pKa of 2.5. The Tm in [8] was determined as 149 °C. For the same compound, the solubility kinetic in data set [6] was more than 150 µg/mL.

Consider `COc1ccc(-c2c(C)nn3c(NCC4CCOCC4)nc(C)nc23)cc1OC`, for which the solubility thermodynamic in [7] was 29 µg/mL (≈ 73 µM); in [9], 18 µg/mL (≈ 45.3 µM). The compound further returned a chromatographic logD in data set [3] of 5.1. The pKa in data set [4] was 3.1. The Tm in data set [8] came out at 143 °C. Further, the solubility kinetic in data set [6] was more than 165 µg/mL.

Regarding `COc1ccc(-c2c(C)nc3c(NCC4CCOCC4)cc(C)cn23)cc1OC`, the solubility thermodynamic in [7] was 233 µg/mL (≈ 589 µM); in data set [9], 29 µg/mL (≈ 73.3 µM). The same compound registered a chromatographic logD in data set [3] of 6. This compound had a pKa in data set [4] of 6.7. In data set [8], the Tm is 90 °C. In addition, the solubility kinetic in data set [6] was 64 µg/mL (≈ 162 µM).
